# Measurements as given in ChEMBL document CHEMBL1135739, “Radiolabeled amino acids for tumor imaging with PET: radiosynthesis and biological evaluation of 2-amino-3-[18F]fluoro-2-methylpropanoic acid and 3-[18F]fluoro-2-methyl-2-(methylamino)propanoic acid” (J Med Chem, 2002).
# Experiments:
# [1] = organism: Rattus norvegicus; experiment: Radioactivity distribution in liver of tumor-bearing fischer rat after injection of [18F]fluoro-2-methylpropanoic acid after 60 min; type: ADME, organism-based; conditions: in vivo, 1 h
# Method in brief: (§1)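 Male Fischer 344 rats carried intracranial 9L gliosarcoma, stereotactically implanted (4×10^4 cells) and used 17–19 days later. Awake, restrained animals received about 35 μCi tracer in 0.3 mL sterile water via the tail vein and were killed at 5, 60 or 120 min (n = 4–5). Tissues were weighed, gamma-counted, decay-corrected and reported as %ID/g ± standard error.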
# [2] = organism: Rattus norvegicus; experiment: Radioactivity distribution in lung of normal fischer rat after injection of [18F]fluoro-2-methylpropanoic acid after 5 min.; type: ADME, organism-based; conditions: in vivo
# Method in brief: (§2)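 Male Fischer 344 rats (200–250 g), fed ad libitum, anesthetized with intramuscular ketamine:xylazine (1:1, 0.1 mL/100 g). About 85 μCi tracer in 0.3 mL sterile water was given by tail-vein catheter. Groups of four were killed at 5, 30, 60 or 120 min. Tissues were weighed and gamma-counted against dose standards, decay-corrected, and expressed as %ID/g (mean ± standard error).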
# [3] = organism: Rattus norvegicus; experiment: Radioactivity distribution in muscle of normal fischer rat after injection of [18F]fluoro-2-methylpropanoic acid after 30 min.; type: ADME, organism-based, Muscle tissue; conditions: in vivo, 0.5 h; method in brief: as §2
# [4] = organism: Rattus norvegicus; experiment: Radioactivity distribution in pancreas of normal fischer rat after injection of [18F]fluoro-2-methylpropanoic acid after 30 min.; type: ADME, organism-based; conditions: in vivo, 0.5 h; method in brief: as §2
# [5] = organism: Rattus norvegicus; experiment: Radioactivity distribution in heart of tumor-bearing fischer rat after injection of [18F]fluoro-2-methylpropanoic acid after 120 min; type: ADME, organism-based; conditions: in vivo, 2 h
# Method in brief: (§3)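 Male Fischer 344 rats carried intracranial 9L gliosarcoma, implanted stereotactically (4×10^4 cells) and used 17–19 days later. Awake restrained rats got ~35 μCi of tracer in 0.3 mL sterile water by tail-vein injection and were killed at 5, 60 or 120 min. Tissues were weighed and gamma-counted, and counts were decay-corrected to %ID/g. Results are mean ± standard error; n = 4 at 5 and 120 min, n = 5 at 60 min.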
# [6] = organism: Rattus norvegicus; experiment: Radioactivity distribution in pancreas of tumor-bearing fischer rat after injection of [18F]-fluoro-2-methylpropanoic acid after 5 min; type: ADME, organism-based; conditions: in vivo; method in brief: as §1
# [7] = organism: Rattus norvegicus; experiment: Radioactivity distribution in blood of normal fischer rat after injection of [18F]fluoro-2-methylpropanoic acid after 120 min.; type: ADME, organism-based; conditions: in vivo, 2 h
# Method in brief: (§4)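 Normal male Fischer 344 rats (200–250 g), anesthetized with i.m. ketamine:xylazine (1:1), got ~85 μCi of tracer in 0.3 mL sterile water i.v. via tail-vein catheter. Groups of four were killed at 5, 30, 60 or 120 min. Tissues were weighed and gamma-counted against dose standards, and counts were decay-corrected to %ID/g. Results are mean ± standard error (n = 4), compared by one-way ANOVA.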
# [8] = organism: Rattus norvegicus; experiment: Radioactivity distribution in bone of normal fischer rat after injection of [18F]fluoro-2-methylpropanoic acid after 5 min.; type: ADME, organism-based, Bone element; conditions: in vivo; method in brief: as §4
# [9] = organism: Rattus norvegicus; experiment: Radioactivity distribution in liver of tumor-bearing fischer rat after injection of [18F]fluoro-2-methylpropanoic acid after 120 min; type: ADME, organism-based; conditions: in vivo, 2 h; method in brief: as §1
# [10] = organism: Rattus norvegicus; experiment: Radioactivity distribution in bone of tumor-bearing fischer rat after injection of [18F]fluoro-2-methylpropanoic acid after 5 min; type: ADME, organism-based, Bone element; conditions: in vivo; method in brief: as §3
# [11] = organism: Rattus norvegicus; experiment: Radioactivity distribution in lung of tumor-bearing fischer rat after injection of [18F]-fluoro-2-methylpropanoic acid after 5 min; type: ADME, organism-based; conditions: in vivo; method in brief: as §1
# [12] = organism: Rattus norvegicus; experiment: Radioactivity distribution in testis of normal fischer rat after injection of [18F]fluoro-2-methylpropanoic acid after 120 min.; type: ADME, organism-based; conditions: in vivo, 2 h
# Method in brief: (§5)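 Male Fischer 344 rats (200–250 g), fed ad libitum, under intramuscular ketamine:xylazine anesthesia, got ~85 μCi radiotracer in 0.3 mL sterile water by tail-vein catheter. Groups of four were killed at 5, 30, 60 or 120 min. Dissected tissues were weighed and gamma-counted with dose standards. Counts were decay-corrected and given as %ID/g, mean ± standard error. Tissues were compared by one-way ANOVA.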
# [13] = organism: Rattus norvegicus; experiment: Radioactivity distribution in heart of normal fischer rat after injection of [18F]fluoro-2-methylpropanoic acid after 5 min.; type: ADME, organism-based; conditions: in vivo; method in brief: as §4
# [14] = organism: Rattus norvegicus; experiment: Radioactivity distribution in muscle of normal fischer rat after injection of [18F]fluoro-2-methylpropanoic acid after 120 min.; type: ADME, organism-based, Muscle tissue; conditions: in vivo, 2 h; method in brief: as §2
# [15] = organism: Rattus norvegicus; experiment: Radioactivity distribution in brain of normal fischer rat after injection of [18F]fluoro-2-methylpropanoic acid after 30 min.; type: ADME, organism-based; conditions: in vivo, 0.5 h; method in brief: as §4
# [16] = organism: Rattus norvegicus; experiment: Radioactivity distribution in liver of normal fischer rat after injection of [18F]fluoro-2-methylpropanoic acid after 30 min.; type: ADME, organism-based; conditions: in vivo, 0.5 h; method in brief: as §2
# [17] = organism: Rattus norvegicus; experiment: Radioactivity distribution in kidney of normal fischer rat after injection of [18F]fluoro-2-methylpropanoic acid after 120 min.; type: ADME, organism-based; conditions: in vivo, 2 h; method in brief: as §4
# [18] = organism: Rattus norvegicus; experiment: Radioactivity distribution in heart of normal fischer rat after injection of [18F]-fluoro-2-methylpropanoic acid after 60 min.; type: ADME, organism-based; conditions: in vivo, 1 h; method in brief: as §4
# [19] = organism: Rattus norvegicus; experiment: Radioactivity distribution in bone of normal fischer rat after injection of [18F]fluoro-2-methylpropanoic acid after 120 min.; type: ADME, organism-based, Bone element; conditions: in vivo, 2 h; method in brief: as §4
# [20] = organism: Rattus norvegicus; experiment: Radioactivity distribution in testis of normal fischer rat after injection of [18F]fluoro-2-methylpropanoic acid after 60 min.; type: ADME, organism-based; conditions: in vivo, 1 h; method in brief: as §5
# [21] = organism: Rattus norvegicus; experiment: Radioactivity distribution in testis of tumor-bearing fischer rat after injection of [18F]fluoro-2-methylpropanoic acid after 5 min; type: ADME, organism-based; conditions: in vivo
# Method in brief: (§6)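 Male Fischer rats had 4×10^4 9L gliosarcoma cells implanted stereotactically into the brain, 3 mm right of midline, 1 mm anterior to bregma, 5 mm deep. They were used 17–19 days later. Awake, restrained rats got ~35 μCi in 0.3 mL sterile water by tail vein and were killed at 5, 60 or 120 min. Tissues, tumor and contralateral brain were gamma-counted, decay-corrected, as %ID/g, mean ± SE, n = 4–5.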
# [22] = organism: Rattus norvegicus; experiment: Radioactivity distribution in kidney of tumor-bearing fischer rat after injection of [18F]fluoro-2-methylpropanoic acid after 120 min; type: ADME, organism-based; conditions: in vivo, 2 h; method in brief: as §1
# [23] = organism: Rattus norvegicus; experiment: Radioactivity distribution in kidney of tumor-bearing fischer rat after injection of [18F]fluoro-2-methylpropanoic acid after 5 min; type: ADME, organism-based; conditions: in vivo; method in brief: as §1
# [24] = organism: Rattus norvegicus; experiment: Radioactivity distribution in muscle of normal fischer rat after injection of [18F]-fluoro-2-methylpropanoic acid after 5 min.; type: ADME, organism-based, Muscle tissue; conditions: in vivo; method in brief: as §2
# [25] = organism: Rattus norvegicus; experiment: Radioactivity distribution in tumor of tumor-bearing fischer rat after injection of [18F]fluoro-2-methylpropanoic acid after 120 min; type: ADME, organism-based; conditions: in vivo, 2 h; method in brief: as §6
# [26] = organism: Rattus norvegicus; experiment: Radioactivity distribution in lung of normal fischer rat after injection of [18F]fluoro-2-methylpropanoic acid after 30 min.; type: ADME, organism-based; conditions: in vivo, 0.5 h; method in brief: as §2
# [27] = organism: Rattus norvegicus; experiment: Radioactivity distribution in heart of tumor-bearing fischer rat after injection of [18F]fluoro-2-methylpropanoic acid after 5 min; type: ADME, organism-based; conditions: in vivo; method in brief: as §3
# [28] = organism: Rattus norvegicus; experiment: Radioactivity distribution in bone of normal fischer rat after injection of [18F]-fluoro-2-methylpropanoic acid after 30 min.; type: ADME, organism-based, Bone element; conditions: in vivo, 0.5 h; method in brief: as §4
# [29] = organism: Rattus norvegicus; experiment: Radioactivity distribution in spleen of tumor-bearing fischer rat after injection of [18F]fluoro-2-methylpropanoic acid after 60 min; type: ADME, organism-based; conditions: in vivo, 1 h; method in brief: as §6
# [30] = organism: Rattus norvegicus; experiment: Radioactivity distribution in heart of tumor-bearing fischer rat after injection of [18F]fluoro-2-methylpropanoic acid after 60 min; type: ADME, organism-based; conditions: in vivo, 1 h; method in brief: as §3
# [31] = organism: Rattus norvegicus; experiment: Radioactivity distribution in liver of normal fischer rat after injection of [18F]fluoro-2-methylpropanoic acid after 5 min.; type: ADME, organism-based; conditions: in vivo; method in brief: as §2
# [32] = organism: Rattus norvegicus; experiment: Radioactivity distribution in heart of normal fischer rat after injection of [18F]fluoro-2-methylpropanoic acid after 30 min.; type: ADME, organism-based; conditions: in vivo, 0.5 h; method in brief: as §4
# [33] = organism: Rattus norvegicus; experiment: Radioactivity distribution in tumor of tumor-bearing fischer rat after injection of [18F]fluoro-2-methylpropanoic acid after 60 min; type: ADME, organism-based; conditions: in vivo, 1 h; method in brief: as §6
# [34] = organism: Rattus norvegicus; experiment: Radioactivity distribution in spleen of normal fischer rat after injection of [18F]fluoro-2-methylpropanoic acid after 5 min.; type: ADME, organism-based; conditions: in vivo; method in brief: as §5
smiles,measurement,setting,value
CC(N)(C[18F])C(=O)O.Cl (centres undefined),ID/g,[1],0.66%
same,ID/g,[2],0.55%
same,ID/g,[3],0.22%
same,ID/g,[4],2.93%
same,ID/g,[5],0.22%
same,ID/g,[6],5.31%
same,ID/g,[7],0.15%
same,ID/g,[8],0.27%
same,ID/g,[9],0.25%
same,ID/g,[10],0.38%
same,ID/g,[11],0.84%
same,ID/g,[12],0.1%
same,ID/g,[13],0.29%
same,ID/g,[14],0.19%
same,ID/g,[15],0.05%
same,ID/g,[16],0.56%
same,ID/g,[17],2.97%
same,ID/g,[18],0.28%
same,ID/g,[19],0.13%
same,ID/g,[20],0.12%
same,ID/g,[21],0.22%
same,ID/g,[22],3.64%
same,ID/g,[23],8.66%
same,ID/g,[24],0.22%
same,ID/g,[25],1.87%
same,ID/g,[26],0.54%
same,ID/g,[27],0.4%
same,ID/g,[28],0.22%
same,ID/g,[29],0.55%
same,ID/g,[30],0.33%
same,ID/g,[31],0.65%
same,ID/g,[32],0.29%
same,ID/g,[33],1.96%
same,ID/g,[34],0.83%
